Data: ChEMBL document CHEMBL3627606, “Development of Novel, CNS Penetrant Positive Allosteric Modulators for the Metabotropic Glutamate Receptor Subtype 1 (mGlu1), Based on an N-(3-Chloro-4-(1,3-dioxoisoindolin-2-yl)phenyl)-3-methylfuran-2-carboxamide Scaffold, That Potentiate Wild Type and Mutant mGlu1 Receptors Found in …” (J Med Chem, 2015)

How the values were obtained:
[1] = biological target: T1, Metabotropic glutamate receptor 4 (Homo sapiens, UniProt Q14833); experiment: Positive allosteric modulation of human mGlu4 receptor assessed as potentiation of glutamate-induced calcium mobiliztion by cell based assay relative to PHCCC
T1 sequence (Q14833 whole entry): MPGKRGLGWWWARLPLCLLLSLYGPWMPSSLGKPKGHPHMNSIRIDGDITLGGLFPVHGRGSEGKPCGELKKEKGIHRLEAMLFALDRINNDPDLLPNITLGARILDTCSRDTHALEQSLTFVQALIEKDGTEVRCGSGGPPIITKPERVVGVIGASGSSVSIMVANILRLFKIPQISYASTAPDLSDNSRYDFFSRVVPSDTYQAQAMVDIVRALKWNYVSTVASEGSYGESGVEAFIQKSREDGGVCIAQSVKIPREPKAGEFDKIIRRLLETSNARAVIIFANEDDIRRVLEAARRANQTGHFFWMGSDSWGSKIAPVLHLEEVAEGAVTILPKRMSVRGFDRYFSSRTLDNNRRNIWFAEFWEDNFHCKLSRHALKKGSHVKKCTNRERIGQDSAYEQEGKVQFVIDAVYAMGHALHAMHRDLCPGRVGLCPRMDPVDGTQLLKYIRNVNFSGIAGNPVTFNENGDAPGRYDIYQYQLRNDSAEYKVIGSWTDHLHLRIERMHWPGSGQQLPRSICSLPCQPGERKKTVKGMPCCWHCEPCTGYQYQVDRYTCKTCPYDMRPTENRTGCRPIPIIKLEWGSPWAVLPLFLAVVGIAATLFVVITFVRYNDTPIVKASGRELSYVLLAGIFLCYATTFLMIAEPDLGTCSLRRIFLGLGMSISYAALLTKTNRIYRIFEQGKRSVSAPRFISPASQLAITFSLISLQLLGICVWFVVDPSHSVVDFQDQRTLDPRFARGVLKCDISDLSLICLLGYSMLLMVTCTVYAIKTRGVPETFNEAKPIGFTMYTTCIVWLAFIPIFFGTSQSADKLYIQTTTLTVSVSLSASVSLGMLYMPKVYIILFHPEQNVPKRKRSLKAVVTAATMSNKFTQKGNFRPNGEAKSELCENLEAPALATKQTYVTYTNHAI

[2] = biological target: T1, Metabotropic glutamate receptor 4; experiment: Positive allosteric modulation of human mGlu4 receptor assessed as potentiation of glutamate-induced calcium mobiliztion by cell based assay; assay type: functional
[3] = biological target: T2, Metabotropic glutamate receptor 1 (Homo sapiens, UniProt Q13255); experiment: Positive allosteric modulation of human mGlu1 receptor in HEK293 cells assessed as potentiation of glutamate-induced calcium mobiliztion by Fluo-4AM dye based fluorescence analysis relative to glutamate; assay type: functional, cell-based
Target sequence in this assay (Q13255 19-1194 limits assumed): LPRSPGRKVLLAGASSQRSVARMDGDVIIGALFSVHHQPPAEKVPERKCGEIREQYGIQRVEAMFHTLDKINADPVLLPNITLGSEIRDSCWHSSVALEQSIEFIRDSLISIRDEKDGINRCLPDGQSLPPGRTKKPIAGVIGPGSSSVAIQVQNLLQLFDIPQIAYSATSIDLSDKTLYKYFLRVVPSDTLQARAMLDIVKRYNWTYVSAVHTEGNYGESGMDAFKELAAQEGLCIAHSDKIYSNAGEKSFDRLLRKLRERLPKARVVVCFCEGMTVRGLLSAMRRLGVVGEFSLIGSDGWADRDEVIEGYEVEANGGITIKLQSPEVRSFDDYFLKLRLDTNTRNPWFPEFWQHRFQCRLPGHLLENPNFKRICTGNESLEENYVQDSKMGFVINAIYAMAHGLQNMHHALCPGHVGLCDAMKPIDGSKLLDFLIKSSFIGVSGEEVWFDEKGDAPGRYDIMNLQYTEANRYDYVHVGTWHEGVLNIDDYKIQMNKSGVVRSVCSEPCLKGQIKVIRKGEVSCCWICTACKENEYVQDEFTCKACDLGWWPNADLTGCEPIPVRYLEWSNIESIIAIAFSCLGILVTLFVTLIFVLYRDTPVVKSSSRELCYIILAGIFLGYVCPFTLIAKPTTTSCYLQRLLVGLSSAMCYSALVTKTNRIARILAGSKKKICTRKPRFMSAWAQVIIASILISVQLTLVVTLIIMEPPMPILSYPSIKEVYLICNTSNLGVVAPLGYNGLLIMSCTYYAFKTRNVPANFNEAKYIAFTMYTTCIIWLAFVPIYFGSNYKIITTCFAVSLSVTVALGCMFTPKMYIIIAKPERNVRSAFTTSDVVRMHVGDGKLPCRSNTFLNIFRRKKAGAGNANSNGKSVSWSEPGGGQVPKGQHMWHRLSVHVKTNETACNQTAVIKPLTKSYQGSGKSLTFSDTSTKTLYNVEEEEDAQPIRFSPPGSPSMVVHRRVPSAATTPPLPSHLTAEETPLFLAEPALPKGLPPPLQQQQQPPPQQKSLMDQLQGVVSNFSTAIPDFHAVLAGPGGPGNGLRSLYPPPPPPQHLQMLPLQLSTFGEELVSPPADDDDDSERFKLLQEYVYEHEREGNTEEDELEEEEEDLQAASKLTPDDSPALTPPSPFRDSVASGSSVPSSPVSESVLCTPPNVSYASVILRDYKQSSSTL

[4] = organism: Homo sapiens; experiment: Selectivity index, ratio of EC50 for human mGlu4 receptor to EC50 for human mGlu1 receptor
[5] = biological target: T2, Metabotropic glutamate receptor 1; experiment: Positive allosteric modulation of human mGlu1 receptor in HEK293 cells assessed as potentiation of glutamate-induced calcium mobiliztion by Fluo-4AM dye based fluorescence analysis; assay type: functional, cell-based; details: read-out: EC50
Target sequence in this assay (Q13255 whole entry): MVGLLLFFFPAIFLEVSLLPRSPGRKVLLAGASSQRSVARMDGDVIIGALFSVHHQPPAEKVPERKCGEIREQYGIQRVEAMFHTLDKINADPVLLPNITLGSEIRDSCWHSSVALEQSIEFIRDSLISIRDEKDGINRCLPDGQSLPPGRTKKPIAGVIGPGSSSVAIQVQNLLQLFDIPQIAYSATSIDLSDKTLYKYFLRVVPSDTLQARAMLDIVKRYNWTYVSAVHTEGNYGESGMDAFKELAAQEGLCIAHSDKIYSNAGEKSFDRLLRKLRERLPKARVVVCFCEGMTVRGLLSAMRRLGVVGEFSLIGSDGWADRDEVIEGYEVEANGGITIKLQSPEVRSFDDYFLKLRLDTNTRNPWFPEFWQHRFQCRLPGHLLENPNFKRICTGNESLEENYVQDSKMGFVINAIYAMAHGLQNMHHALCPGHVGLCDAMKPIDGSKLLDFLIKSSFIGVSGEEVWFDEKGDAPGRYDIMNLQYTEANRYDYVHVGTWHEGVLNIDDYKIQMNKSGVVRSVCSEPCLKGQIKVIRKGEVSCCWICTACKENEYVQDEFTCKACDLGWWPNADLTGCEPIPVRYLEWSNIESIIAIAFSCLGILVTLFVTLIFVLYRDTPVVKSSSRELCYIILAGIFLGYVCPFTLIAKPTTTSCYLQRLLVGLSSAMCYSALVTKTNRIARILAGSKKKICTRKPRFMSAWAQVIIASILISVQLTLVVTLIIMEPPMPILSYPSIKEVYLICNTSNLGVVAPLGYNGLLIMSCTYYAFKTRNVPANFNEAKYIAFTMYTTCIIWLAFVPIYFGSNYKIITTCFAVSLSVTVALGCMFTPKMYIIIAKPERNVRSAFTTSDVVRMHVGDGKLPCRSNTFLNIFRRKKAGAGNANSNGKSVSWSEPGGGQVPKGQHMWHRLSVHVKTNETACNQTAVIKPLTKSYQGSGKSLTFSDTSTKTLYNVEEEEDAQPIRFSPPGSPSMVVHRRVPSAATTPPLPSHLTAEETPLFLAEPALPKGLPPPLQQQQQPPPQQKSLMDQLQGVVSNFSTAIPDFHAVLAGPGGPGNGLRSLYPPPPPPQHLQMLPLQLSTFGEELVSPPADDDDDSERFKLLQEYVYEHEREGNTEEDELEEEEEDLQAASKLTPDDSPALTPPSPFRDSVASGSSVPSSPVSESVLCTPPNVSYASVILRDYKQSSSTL

[6] = tested on: Plasma; experiment: Drug level in human plasma treated with N-(3-chloro-4-(5-chloro-1,3-dioxoisoindolin-2-yl)phenyl)-3-methylfuran-2-carboxamide at 10 uM after 4 hrs by mass spectrometry; assay type: ADME, cell-free
Procedure, shortened: (§1)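 Compound incubated at 10 μM in rat or human plasma at 37 °C. Samples taken at 0 and 4 h were analysed by mass spectrometry for parent and metabolites.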

[7] = tested on: Plasma; experiment: Drug level in rat plasma treated with N-(3-chloro-4-(5-chloro-1,3-dioxoisoindolin-2-yl)phenyl)-3-methylfuran-2-carboxamide at 10 uM after 4 hrs by mass spectrometry; assay type: ADME, cell-free
Procedure, shortened: as §1

A %max [1] of 153%, an EC50 ([2]; read-out: EC50) of 620 nM and a %max [3] of 86% were found for Cc1ccoc1C(=O)Nc1ccc(N2C(=O)c3cccc(C)c3C2=O)c(Cl)c1 in this work. For the same molecule, the Ratio EC50 [4] was 25.5 and the EC50 [5] was 24.3 nM.

A %max [3] of 35% and an EC50 [5] greater than 10000 nM were found for CS(=O)(=O)c1ccc(C(=O)Nc2ccc(N3C(=O)c4ccccc4C3=O)c(Cl)c2)o1 in this work.

A %max [3] of 76% and an EC50 [5] of 550 nM were found for O=C(Nc1ccc(N2C(=O)c3ccccc3C2=O)c(Cl)c1)c1ccco1 in this work.

An EC50 [5] greater than 10000 nM was found for O=C(Nc1ccc(N2C(=O)c3ccccc3C2=O)c(Cl)c1)c1coc2ccccc12 in this work.

An EC50 [5] greater than 10000 nM was found for CN(C)Cc1ccc(C(=O)Nc2ccc(N3C(=O)c4ccccc4C3=O)c(Cl)c2)o1 in this work.

A %max [3] of 45% and an EC50 [5] greater than 10000 nM were found for O=C(Nc1ccc(N2C(=O)c3ccccc3C2=O)c(Cl)c1)c1ccc(Br)o1 in this work.

A %max [1] of 97%, an EC50 ([2]; read-out: EC50) of 712 nM and an EC50 ([2]; read-out: pEC50 (converted)) of 724 nM were found for Cc1ccoc1C(=O)Nc1ccc(N2C(=O)c3ccc(F)cc3C2=O)c(Cl)c1 in this work. It also gave a %max [3] of 88%, a Ratio EC50 [4] of 29.7 and an EC50 [5] of 24.1 nM.

A %max [1] of 69%, an EC50 ([2]; read-out: EC50) of 323 nM and a %max [3] of 86% were found for Cc1ccc2c(c1)C(=O)N(c1ccc(NC(=O)c3occc3C)cc1Cl)C2=O in this work. For the same molecule, the Ratio EC50 [4] was 5.9 and the EC50 [5] was 54.4 nM.

A %max [3] of 60% and an EC50 [5] greater than 10000 nM were found for Cc1ccc(C(=O)Nc2ccc(N3C(=O)c4ccccc4C3=O)c(Cl)c2)o1 in this work.

An EC50 [5] greater than 10000 nM was found for O=C(Nc1ccc(N2C(=O)c3ccccc3C2=O)c(Cl)c1)c1cc2ccccc2o1 in this work.

A %max [3] of 55% and an EC50 [5] greater than 10000 nM were found for O=C(Nc1ccc(N2C(=O)c3ccccc3C2=O)c(Cl)c1)c1ccc(Cl)o1 in this work.

With Cc1ccoc1C(=O)Nc1ccc(NC(=O)c2ccc(Cl)cc2C(=O)O)c(Cl)c1 the Drug metabolism [6] was “metabolite_detected” and the Drug metabolism [7] was “metabolite_detected”.

An EC50 [5] greater than 10000 nM was found for O=C(Nc1ccc(N2C(=O)c3ccccc3C2=O)c(Cl)c1)c1ccno1 in this work.

A %max [3] of 118% and an EC50 [5] of 97 nM were found for Cc1ccoc1C(=O)Nc1ccc(N2C(=O)c3ccccc3C2=O)c(Cl)c1 in this work.

A %max [3] of 107% and an EC50 [5] of 4470 nM were found for O=C(Nc1ccc(N2C(=O)c3ccccc3C2=O)c(Cl)c1)c1cscn1 in this work.

For Cc1ccoc1C(=O)Nc1ccc(NC(=O)c2cc(Cl)ccc2C(=O)O)c(Cl)c1, the Drug metabolism [6] was “metabolite_detected” and the Drug metabolism [7] was “metabolite_detected”.

An EC50 [5] greater than 10000 nM was found for O=C(Nc1ccc(N2C(=O)c3ccccc3C2=O)c(Cl)c1)C1CCCO1 (stereo unspecified) in this work.

A %max [3] of 43% and an EC50 [5] greater than 10000 nM were found for O=C(Nc1ccc(N2C(=O)c3ccccc3C2=O)c(Cl)c1)c1ccc(C(F)(F)F)o1 in this work.
